A value given as a limit tells only on which side of the number the result lay.

Among the data in ChEMBL document CHEMBL1765045, “Fine-tuning the selectivity of aldosterone synthase inhibitors: structure-activity and structure-selectivity insights from studies of heteroaryl substituted 1,2,5,6-tetrahydropyrrolo[3,2,1-ij]quinolin-4-one derivatives” (J Med Chem, 2011) are IC50, inhibition and Ratio IC50 values, retold here.

The target in data set [1] is T1, Cytochrome P450 11B1, mitochondrial (Homo sapiens, UniProt P15538).
T1 sequence (P15538 whole entry): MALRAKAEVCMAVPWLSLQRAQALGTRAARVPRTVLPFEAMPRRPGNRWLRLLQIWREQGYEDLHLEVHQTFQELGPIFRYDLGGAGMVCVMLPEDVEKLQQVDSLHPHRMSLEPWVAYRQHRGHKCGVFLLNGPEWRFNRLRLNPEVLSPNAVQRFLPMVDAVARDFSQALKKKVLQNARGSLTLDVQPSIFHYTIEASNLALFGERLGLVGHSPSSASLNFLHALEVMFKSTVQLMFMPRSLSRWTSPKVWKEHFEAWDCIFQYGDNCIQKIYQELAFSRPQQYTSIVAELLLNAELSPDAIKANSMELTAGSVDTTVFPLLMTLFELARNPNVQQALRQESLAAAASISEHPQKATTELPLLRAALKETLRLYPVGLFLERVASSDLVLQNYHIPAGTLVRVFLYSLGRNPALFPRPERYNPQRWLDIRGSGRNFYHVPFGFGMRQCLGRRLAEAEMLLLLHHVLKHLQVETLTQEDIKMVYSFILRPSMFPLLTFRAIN
Briefly: Inhibition of human CYP11B1 expressed in hamster V79 MZh cells assessed as conversion of [4-14C]-11-deoxycorticosterone substrate by HPTLC assay. The class given is cell-based. In a few lines: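 V79 MZh hamster fibroblasts stably expressing human CYP11B1 or CYP11B2 incubated with [4-14C]-11-deoxycorticosterone, 100 nM, plus inhibitor at ≥3 concentrations. Reaction stopped with ethyl acetate, steroids extracted into the organic phase, and substrate conversion quantified by HPTLC with phosphoimaging. IC50 is the mean of at least three experiments.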

The target of data set [2] is T2, CYP2C9 (Homo sapiens, UniProt P11712). The data set is described as follows: Inhibition of human CYP2C9 expressed in baculovirus-infected insect microsomes at 1 uM. The format is ADME, Microsome. In a few lines:
(§1)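 Recombinant human CYP1A2, 2B6, 2C9, 2C19, 2D6 or 3A4 in baculovirus-infected insect microsomes (Supersomes), run per manufacturer's protocol. Inhibitor at 1 and 10 μM; percent inhibition is the mean of two experiments.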

In another data set the target is T3, CYP17 (Homo sapiens, UniProt P05093).
T3 sequence (P05093 whole entry): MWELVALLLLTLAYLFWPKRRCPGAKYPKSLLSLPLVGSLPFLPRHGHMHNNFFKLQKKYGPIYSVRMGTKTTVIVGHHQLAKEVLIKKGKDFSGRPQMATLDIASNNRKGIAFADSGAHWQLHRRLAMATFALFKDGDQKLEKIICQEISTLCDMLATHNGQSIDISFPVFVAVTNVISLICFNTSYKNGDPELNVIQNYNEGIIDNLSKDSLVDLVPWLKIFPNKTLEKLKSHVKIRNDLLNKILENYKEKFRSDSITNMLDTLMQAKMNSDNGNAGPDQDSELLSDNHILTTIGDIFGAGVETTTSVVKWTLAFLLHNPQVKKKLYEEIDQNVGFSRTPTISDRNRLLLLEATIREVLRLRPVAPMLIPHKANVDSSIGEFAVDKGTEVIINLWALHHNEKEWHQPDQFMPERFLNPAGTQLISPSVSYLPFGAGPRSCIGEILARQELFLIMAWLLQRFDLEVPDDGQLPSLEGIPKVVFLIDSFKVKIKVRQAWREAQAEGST
Briefly: Inhibition of human CYP17 expressed in Escherichia coli using progesterone substrate at 2 uM. Conditions: recombinant human CYP17 expressed in Escherichia coli, probe progesterone. In a few lines: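 50000g sediment of E. coli homogenate recombinantly expressing human CYP17. Progesterone substrate at 25 μM, inhibitor tested at 2 μM.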

Data set [3] concerns the target T4, CYP1A2 (Homo sapiens, UniProt P05177).
T4 sequence (P05177 whole entry): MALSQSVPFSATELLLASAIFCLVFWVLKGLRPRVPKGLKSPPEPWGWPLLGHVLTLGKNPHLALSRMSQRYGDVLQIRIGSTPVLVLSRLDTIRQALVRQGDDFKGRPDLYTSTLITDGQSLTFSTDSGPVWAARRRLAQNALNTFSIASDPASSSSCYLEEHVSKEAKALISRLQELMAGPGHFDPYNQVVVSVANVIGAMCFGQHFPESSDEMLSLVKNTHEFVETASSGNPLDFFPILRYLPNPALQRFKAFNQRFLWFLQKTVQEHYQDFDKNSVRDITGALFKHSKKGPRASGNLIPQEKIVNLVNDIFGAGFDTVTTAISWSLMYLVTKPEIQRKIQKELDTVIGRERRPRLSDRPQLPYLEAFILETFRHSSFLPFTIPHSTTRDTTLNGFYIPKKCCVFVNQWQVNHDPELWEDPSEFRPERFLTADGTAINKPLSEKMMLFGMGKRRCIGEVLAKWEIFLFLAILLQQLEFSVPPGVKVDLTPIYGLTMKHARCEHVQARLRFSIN
Briefly: Inhibition of human CYP1A2 expressed in baculovirus-infected insect microsomes at 10 uM. The format is ADME, Microsome. In a few lines: as §1

The target of data set [4] is T5, Cytochrome P450 11B2, mitochondrial (Homo sapiens, UniProt P19099).
T5 sequence (P19099 whole entry): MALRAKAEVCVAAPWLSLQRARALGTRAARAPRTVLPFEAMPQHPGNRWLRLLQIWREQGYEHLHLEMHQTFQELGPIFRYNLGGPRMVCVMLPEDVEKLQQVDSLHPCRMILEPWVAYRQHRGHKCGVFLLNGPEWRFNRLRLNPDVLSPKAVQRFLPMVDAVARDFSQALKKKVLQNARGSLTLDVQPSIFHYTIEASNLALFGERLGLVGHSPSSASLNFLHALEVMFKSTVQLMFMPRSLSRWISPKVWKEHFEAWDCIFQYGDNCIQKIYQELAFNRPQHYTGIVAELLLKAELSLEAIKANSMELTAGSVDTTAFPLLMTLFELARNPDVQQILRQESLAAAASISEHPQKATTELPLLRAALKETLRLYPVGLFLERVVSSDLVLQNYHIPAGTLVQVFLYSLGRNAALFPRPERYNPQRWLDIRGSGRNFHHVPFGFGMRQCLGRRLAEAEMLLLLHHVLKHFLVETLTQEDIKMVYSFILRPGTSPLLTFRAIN
Briefly: Inhibition of human CYP11B2 expressed in hamster V79 MZh cells assessed as conversion of [4-14C]-11-deoxycorticosterone substrate by HPTLC assay. The format is cell-based. In outline: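 Hamster V79 MZh fibroblasts expressing human CYP11B2 incubated with [4-14C]-11-deoxycorticosterone (100 nM) and inhibitor at ≥3 concentrations; reaction stopped with ethyl acetate, steroids extracted after shaking and centrifugation (10000g, 2 min). Substrate conversion read by HPTLC with phosphoimaging.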

A further data set is filed under the species Homo sapiens. Briefly: Selectivity ratio of IC50 for human CYP11B1 to IC50 for human CYP11B2. In a few lines: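 Ratio of IC50 values from V79 MZh cell assays for human CYP11B1 and CYP11B2, IC50 CYP11B1/IC50 CYP11B2. Both assays used [4-14C]-11-deoxycorticosterone, 100 nM, inhibitor at ≥3 concentrations and HPTLC/phosphoimager readout of conversion.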

Data set [5] concerns the target T2, CYP2C9. The data set is described as follows: Inhibition of human CYP2C9 expressed in baculovirus-infected insect microsomes at 10 uM. The format is ADME, Microsome. In outline:
as §1

For data set [6], the target named is T5, Cytochrome P450 11B2, mitochondrial. The data set is described as follows: Inhibition of human CYP11B2 expressed in hamster V79 MZh cells assessed as conversion of [4-14C]-11-deoxycorticosterone substrate at 500 nM by HPTLC assay. The class given is cell-based. As to conditions: V79MZh. In outline:
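V79 MZh cells expressing human CYP11B2 given [4-14C]-11-deoxycorticosterone, 100 nM, with inhibitor at a single 500 nM concentration. Ethyl acetate extraction, then HPTLC/phosphoimager readout of conversion. Percent inhibition is the mean of at least three experiments.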

Data set [7] addresses T6, CYP2C19 (Homo sapiens, UniProt P33261). The data set is described as follows: Inhibition of human CYP2C19 expressed in baculovirus-infected insect microsomes at 10 uM. The format is ADME, Microsome. In a few lines:
as §1

For data set [8], the target named is T7, CYP3A4 (Homo sapiens, UniProt P08684). The data set is described as follows: Inhibition of human CYP3A4 expressed in baculovirus-infected insect microsomes at 10 uM. The class given is ADME, Microsome. In a few lines: as §1
The target of data set [9] is T4, CYP1A2. Briefly: Inhibition of human CYP1A2 expressed in baculovirus-infected insect microsomes at 1 uM. The format is ADME, Microsome. In a few lines: as §1
The target in data set [10] is T6, CYP2C19. The data set is described as follows: Inhibition of human CYP2C19 expressed in baculovirus-infected insect microsomes at 1 uM. The class given is ADME, Microsome. In outline: as §1
The target in data set [11] is T7, CYP3A4. Briefly: Inhibition of human CYP3A4 expressed in baculovirus-infected insect microsomes at 1 uM. The format is ADME, Microsome. In a few lines: as §1

T2 sequence (P11712 whole entry): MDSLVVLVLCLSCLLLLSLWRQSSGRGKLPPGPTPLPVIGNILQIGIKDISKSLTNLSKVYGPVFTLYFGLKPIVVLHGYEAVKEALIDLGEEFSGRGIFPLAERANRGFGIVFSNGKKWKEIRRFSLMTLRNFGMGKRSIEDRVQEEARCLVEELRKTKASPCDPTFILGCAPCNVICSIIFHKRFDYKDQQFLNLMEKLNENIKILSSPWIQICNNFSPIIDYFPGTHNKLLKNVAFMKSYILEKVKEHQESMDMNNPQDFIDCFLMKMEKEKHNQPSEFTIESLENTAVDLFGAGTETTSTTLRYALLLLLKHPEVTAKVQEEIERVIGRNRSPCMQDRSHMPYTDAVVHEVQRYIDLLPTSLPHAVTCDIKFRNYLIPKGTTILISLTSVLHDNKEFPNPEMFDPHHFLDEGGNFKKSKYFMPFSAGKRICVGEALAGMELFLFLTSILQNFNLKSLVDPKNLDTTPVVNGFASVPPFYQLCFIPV
T7 sequence (P08684 whole entry): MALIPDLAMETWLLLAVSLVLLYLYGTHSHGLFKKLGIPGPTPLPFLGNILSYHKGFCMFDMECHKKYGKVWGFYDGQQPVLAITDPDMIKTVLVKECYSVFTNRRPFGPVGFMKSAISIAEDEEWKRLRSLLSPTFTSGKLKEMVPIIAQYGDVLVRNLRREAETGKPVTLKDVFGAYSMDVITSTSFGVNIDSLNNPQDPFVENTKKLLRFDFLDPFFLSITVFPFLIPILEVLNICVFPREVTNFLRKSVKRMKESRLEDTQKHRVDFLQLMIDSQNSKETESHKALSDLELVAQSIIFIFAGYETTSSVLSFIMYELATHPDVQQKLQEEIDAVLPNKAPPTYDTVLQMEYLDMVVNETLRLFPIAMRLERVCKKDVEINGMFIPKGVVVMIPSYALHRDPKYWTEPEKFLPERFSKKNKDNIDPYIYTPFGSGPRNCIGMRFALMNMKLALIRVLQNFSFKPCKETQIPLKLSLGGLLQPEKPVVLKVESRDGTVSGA
T6 sequence (P33261 whole entry): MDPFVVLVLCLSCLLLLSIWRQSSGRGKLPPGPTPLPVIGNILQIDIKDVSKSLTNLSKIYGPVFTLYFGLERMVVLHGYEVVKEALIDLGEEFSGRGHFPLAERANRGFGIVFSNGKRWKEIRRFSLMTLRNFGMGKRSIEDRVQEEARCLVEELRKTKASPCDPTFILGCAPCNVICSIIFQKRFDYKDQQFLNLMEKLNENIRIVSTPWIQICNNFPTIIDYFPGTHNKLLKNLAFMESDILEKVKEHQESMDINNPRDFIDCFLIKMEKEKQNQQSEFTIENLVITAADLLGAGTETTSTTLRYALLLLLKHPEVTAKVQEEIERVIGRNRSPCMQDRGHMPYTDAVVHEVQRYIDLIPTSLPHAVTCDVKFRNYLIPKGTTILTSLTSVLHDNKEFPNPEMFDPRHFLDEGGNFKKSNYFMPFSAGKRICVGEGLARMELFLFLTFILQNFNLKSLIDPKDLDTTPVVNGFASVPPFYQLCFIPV

Turning to `O=C1CCc2cc(-c3cncc4ccccc34)cc3c2N1CCC3`, the IC50 – broadly, the concentration that inhibits the measured activity by half – in data set [1] came out at 34 nM; in data set [4], 0.2 nM. The inhibition (in general, the relative decrease from the control value, in per cent) at 1 µM was 73% against CYP2C9 [2], 24% on CYP1A2 [9], 67% against CYP2C19 [10] and < 5% against CYP3A4 [11]. Moreover, the inhibition at 2 µM on CYP17 worked out at 5%. For the same molecule, the inhibition at 10 µM was 63% against CYP1A2 [3], 97% at CYP2C9 [5], 96% against CYP2C19 [7] and < 5% against CYP3A4 [8]. Moreover, the Ratio IC50 in the data set filed under Homo sapiens is 170. The inhibition at 0.5 µM in [6] worked out at 95%.
`COc1cncc(-c2cc3c4c(c2)CCC(=O)N4CCC3)c1`: the IC50 in data set [1] turned out to be 545 nM; in data set [4] it was 0.9 nM. Further, the inhibition at 1 µM at CYP2C9 [2] amounted to 34%; at CYP1A2 [9], 47%; against CYP2C19 [10], 11%; against CYP3A4 [11], 12%. The inhibition at 2 µM on CYP17 was < 5%. Besides, the inhibition at 10 µM on CYP1A2 [3] stood at 87%; against CYP2C9 [5], 63%; against CYP2C19 [7], 61%; against CYP3A4 [8], 24%. Further, the inhibition at 0.5 µM in data set [6] was 95%.
